What was measured:
[1] = Cytotoxicity against african green monkey Vero cells after 72 hrs by MTT assay; format: cell-based; details: chlorocebus sabaeus
In short: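 Vero monkey kidney […] were exposed to compounds for 72 h, and viable cells were detected with MTT by a modified Mosmann method. CC50 is the mean of two independent experiments.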

[2] = tested on: Leishmania donovani; test: Antileishmanial activity against amastigotes of Leishmania donovani assessed as inhibition of parasite growth after 72 hrs by luciferase reporter assay; format: functional, organism-based
In short: (§1)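 J-774A.1 murine macrophages (4 × 10³/well) were seeded and grown 24 h, then infected with luciferase-transfected L. donovani promastigotes (4 × 10⁴/well) that transformed intracellularly into amastigotes. Compounds at […] were added for 72 h. After supernatant removal, cells were taken up in PBS with Steady-Glo and luminescence read. Inhibition was calculated against untreated controls. IC50 is the mean of two independent experiments.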

[3] = Selectivity index, ratio of CC50 for african green monkey Vero cells to IC50 for amastigotes of Leishmania donovani; format: functional
In short: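 Ratio of CC50 on Vero cells (72 h MTT) to IC50 on intramacrophage L. donovani amastigotes in luciferase-expressing J-774A.1 infections (72 h). Both values are means of two independent experiments.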

[4] = tested on: Leishmania donovani; test: Antileishmanial activity against amastigotes of Leishmania donovani assessed as inhibition of parasite growth at 40 uM after 72 hrs by luciferase reporter assay; format: functional; in short: as §1
[5] = tested on: Leishmania donovani; test: Antileishmanial activity against Leishmania donovani infected in golden hamster assessed as inhibition of parasite multiplication at 50 mg/kg, ip qd for 5 days measured on day 7; format: functional; details: route intraperitoneal
In short: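 Inbred golden hamsters of either sex, 40–45 g, infected intracardiacally with 1 × 10⁷ L. donovani amastigotes per animal. Dosing was 50 mg/kg ip for 5 days. Biopsies were taken on day 7 after the last dose and amastigotes counted by Giemsa staining. Counts were compared between treated and untreated animals and with the initial count in treated animals, and expressed as per cent inhibition.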

Row | SMILES | CC50 at 72 h [1] [µM] | IC50 [2] [µM] | Ratio CC50/IC50 [3] | inhibition at 40 µM [4] [%] | inhibition in vivo at 50 mg/kg [5] [%]
1 | CC1=C(/C=C/C(=O)/C=C/c2ccc(-n3cncn3)cc2)C(C)(C)CCC1 | 72.4 | 15.3 | 5 | 100 | 
2 | CC1=C(/C=C/C2=NN(c3ccccc3)C(c3ccc(-n4cncn4)cc3)C2)C(C)(C)CCC1 (centres undefined) | 112 | 6.4 | 18 | 100 | 79
3 | CC1=C(/C=C/C2=NN(c3ccc(F)cc3)C(c3ccc(-n4cncn4)cc3)C2)C(C)(C)CCC1 (centres undefined) | 58.6 | 12.4 | 5 | 98.7 | 
4 | CC1=CCCC(C)(C)C1/C=C/C(=O)/C=C/c1ccc(-n2cncn2)cc1 (centres undefined) | 38.5 | 11.6 | 3 | 98.2 | 
5 | CC1=CCCC(C)(C)C1/C=C/C1=NN(c2ccccc2)C(c2ccc(-n3cncn3)cc2)C1 (centres undefined) | 296 | 9.2 | 32 | 98 | 58
6 | CC1=CCCC(C)(C)C1/C=C/C1=NN(c2ccc(F)cc2)C(c2ccc(-n3cncn3)cc2)C1 (centres undefined) | 72.2 | 16.9 | 4 | 90.5 | 
7 | Clc1ccc(COC(Cn2ccnc2)c2ccc(Cl)cc2Cl)c(Cl)c1 (centres undefined) [MICONAZOLE] | 37.4 | 5.4 | 7 | 100 | 
8 | CCCCCCCCCCCCCCCCOP(=O)([O-])OCC[N+](C)(C)C [MILTEFOSINE] | 54.7 | 8.6 | 6 | 100 | 

Reference: ChEMBL document CHEMBL2380301, “Chemotherapy of leishmaniasis. Part XII: design, synthesis and bioevaluation of novel triazole integrated phenyl heteroterpenoids as antileishmanial agents” (Bioorg Med Chem Lett, 2013)
